Test results: PMC3288193 (Clinical Immunology (Orlando, Fla.), 2011)

How the values were obtained:
[1] = test system: purified Class II molecules (DRB1*0101, DRB1*0301, DRB1*0401, DRB1*0701, DRB1*1501); test: Competition-based class II HLA binding assay; set-up: species or system human; settings: test peptide 100 μM; average of 5 DRB1 alleles; Fig. 2
Procedure, shortened: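 Non-biotinylated test peptides (HPLC-purified ≥80%) at 100 μM competed against biotinylated standard peptide (0.1 μM) for purified class II molecules (50 nM), 24 h at 37°C. Complexes were captured on ELISA plates with pan anti-class II L243, then incubated with europium-streptavidin for 1 h at RT, developed 15–20 min, and read by TRF. Triplicates. Percent inhibition per allele was averaged across five alleles.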

[2] = test system: LN cells of hemophilic FVIII KO E16 mice (H-2b); test: T cell proliferation of LN cells from peptide-immunized E16 mice; assay type: in vivo, mouse; settings: LN cells stimulated with 2191 in presence of competitor ORG peptides over a range of concentrations, Appendix Fig. 1
[3] = test system: LN cells of HLA-DR4 (DRB1*0401) transgenic mice; test: T cell proliferation of LN cells from peptide-immunized DR4 mice; assay type: in vivo, mouse; settings: DR4 mice immunized with mixture of 2231-M1, -M2, -M3, 3 μg each in CFA; Fig. 5C
Procedure, shortened: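 Mixed peptides (3 μg each in CFA) were injected subcutaneously via hind footpad and tail base. After two weeks, pooled draining inguinal/popliteal LN cells (0.5×10^6/well) were stimulated 48 h with ORG or MOD peptides (0, 1, 3, 10 μg/ml) in RPMI 1640 with 2% FBS and 0.5% hemophilic mouse serum. Cells were pulsed with 1 μCi [3H]-thymidine for 16–20 h and beta-counted. Results are background-subtracted ΔCPM, mean ± SEM of triplicates.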

Row | effect of modification on average HLA binding versus ORG peptide [1] | HLA binding, average across HLA alleles (rank among ORG peptides) [1] | Substance | effect of competitor ORG peptides on 2191-O-specific proliferation [2] | de novo immunogenicity of MOD peptides (T cell proliferation) [3]
1 | only moderately reduced binding | – | 2191-M1: modified (MOD) version of 2191-O with one substitution, F2196G (TASSYGTNMFATWSPSKARL) | – | –
2 | – | bound strongest | 2191-O: original (ORG) human FVIII C2 domain epitope cluster peptide, amino acid positions 2191–2210 (TASSYFTNMFATWSPSKARL) | not affected by the presence of competitor ORG peptides | –
3 | lower HLA binding | – | 2231-M1: modified (MOD) version of 2231-O with F2234G mutation (QVDGQKTMKVTGVTTQGVKSL) | – | significantly lower
